Active and inactive are the calls of the source. No cut-off for these calls is given here.
Legend:
[1] = target: Glycogen synthase kinase-3 beta (Homo sapiens) (UniProt P49841); test: Inhibition of GSK3beta (unknown origin) at 1 uM incubated for 30 mins in presence of [gamma-33P]ATP by multidrop micro reagent based assay relative to control; values are per cent of control
[2] = target: Serine/threonine-protein kinase Chk2 (Homo sapiens) (UniProt O96017); test: Inhibition of CHK2 (unknown origin) at 1 uM incubated for 30 mins in presence of [gamma-33P]ATP by multidrop micro reagent based assay relative to control; values are per cent of control
Chain of Serine/threonine-protein kinase Chk2 (Homo sapiens) (O96017 whole entry, the tested form may be a part): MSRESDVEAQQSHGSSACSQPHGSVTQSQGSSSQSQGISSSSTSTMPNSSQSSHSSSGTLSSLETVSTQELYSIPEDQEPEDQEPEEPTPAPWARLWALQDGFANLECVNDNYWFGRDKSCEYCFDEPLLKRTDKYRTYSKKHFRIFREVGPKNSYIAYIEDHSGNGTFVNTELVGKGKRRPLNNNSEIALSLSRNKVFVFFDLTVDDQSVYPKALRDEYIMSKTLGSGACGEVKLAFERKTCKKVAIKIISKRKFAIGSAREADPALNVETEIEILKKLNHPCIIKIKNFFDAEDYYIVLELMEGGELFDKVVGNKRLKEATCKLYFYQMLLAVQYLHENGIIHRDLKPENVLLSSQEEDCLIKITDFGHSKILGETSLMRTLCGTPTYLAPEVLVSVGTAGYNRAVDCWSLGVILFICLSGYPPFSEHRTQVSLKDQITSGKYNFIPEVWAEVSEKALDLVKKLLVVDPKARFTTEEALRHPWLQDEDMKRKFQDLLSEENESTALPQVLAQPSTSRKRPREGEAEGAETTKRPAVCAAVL

[3] = target: Leucine-rich repeat serine/threonine-protein kinase 2 (Homo sapiens, UniProt Q5S007, G2019S); test: Inhibition of GST-tagged LRRK2 G2019S mutant (1326 to 2527 residues) (unknown origin) using peptide as substrate incubated for 15 mins in presence of ATP by immunoblotting analysis
[4] = target: cAMP-dependent protein kinase (PKA) (Homo sapiens) (UniProt P22694+P17612+P22612); test: Inhibition of PKA (unknown origin) at 1 uM incubated for 30 mins in presence of [gamma-33P]ATP by multidrop micro reagent based assay relative to control; values are per cent of control
[5] = target: Mitogen-activated protein kinase 11 (Homo sapiens) (UniProt Q15759); test: Inhibition of p38beta MAPK (unknown origin) at 1 uM incubated for 30 mins in presence of [gamma-33P]ATP by multidrop micro reagent based assay relative to control; values are per cent of control
Chain of Mitogen-activated protein kinase 11 (Homo sapiens) (Q15759 whole entry): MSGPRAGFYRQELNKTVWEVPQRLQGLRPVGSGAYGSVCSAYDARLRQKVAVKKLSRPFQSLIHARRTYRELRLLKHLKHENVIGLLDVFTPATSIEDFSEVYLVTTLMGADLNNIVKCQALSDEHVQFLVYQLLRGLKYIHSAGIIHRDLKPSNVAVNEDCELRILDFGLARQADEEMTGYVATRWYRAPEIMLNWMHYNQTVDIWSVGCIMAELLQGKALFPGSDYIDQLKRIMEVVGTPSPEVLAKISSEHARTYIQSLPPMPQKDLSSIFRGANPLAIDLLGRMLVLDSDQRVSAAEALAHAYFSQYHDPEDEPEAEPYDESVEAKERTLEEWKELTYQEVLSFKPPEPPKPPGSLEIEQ

[6] = target: T1, Protein kinase C zeta type (Homo sapiens) (UniProt Q05513); test: Inhibition of PKCzeta (unknown origin) at 1 uM incubated for 30 mins in presence of [gamma-33P]ATP by multidrop micro reagent based assay relative to control; values are per cent of control
T1 sequence (whole entry): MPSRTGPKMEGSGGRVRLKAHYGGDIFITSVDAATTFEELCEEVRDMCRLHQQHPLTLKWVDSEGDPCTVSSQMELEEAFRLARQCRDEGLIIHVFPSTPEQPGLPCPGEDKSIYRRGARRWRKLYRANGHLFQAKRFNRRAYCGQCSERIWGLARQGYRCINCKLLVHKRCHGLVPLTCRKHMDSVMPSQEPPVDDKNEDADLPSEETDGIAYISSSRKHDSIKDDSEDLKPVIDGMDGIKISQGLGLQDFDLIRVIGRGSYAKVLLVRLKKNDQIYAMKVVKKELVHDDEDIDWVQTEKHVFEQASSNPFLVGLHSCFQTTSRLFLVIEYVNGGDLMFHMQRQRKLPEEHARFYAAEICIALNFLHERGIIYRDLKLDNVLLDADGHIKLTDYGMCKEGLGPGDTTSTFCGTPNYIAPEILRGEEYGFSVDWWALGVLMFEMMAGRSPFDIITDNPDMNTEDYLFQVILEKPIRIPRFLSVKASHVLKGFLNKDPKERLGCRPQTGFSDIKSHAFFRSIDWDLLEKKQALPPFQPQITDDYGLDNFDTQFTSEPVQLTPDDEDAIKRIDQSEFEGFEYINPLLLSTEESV

[7] = target: Calcium/calmodulin-dependent protein kinase kinase 2 (Homo sapiens) (UniProt Q96RR4); test: Inhibition of CaMKKbeta (unknown origin) at 1 uM incubated for 30 mins in presence of [gamma-33P]ATP by multidrop micro reagent based assay relative to control; values are per cent of control
Chain of Calcium/calmodulin-dependent protein kinase kinase 2 (Homo sapiens) (Q96RR4 2-588 limits assumed): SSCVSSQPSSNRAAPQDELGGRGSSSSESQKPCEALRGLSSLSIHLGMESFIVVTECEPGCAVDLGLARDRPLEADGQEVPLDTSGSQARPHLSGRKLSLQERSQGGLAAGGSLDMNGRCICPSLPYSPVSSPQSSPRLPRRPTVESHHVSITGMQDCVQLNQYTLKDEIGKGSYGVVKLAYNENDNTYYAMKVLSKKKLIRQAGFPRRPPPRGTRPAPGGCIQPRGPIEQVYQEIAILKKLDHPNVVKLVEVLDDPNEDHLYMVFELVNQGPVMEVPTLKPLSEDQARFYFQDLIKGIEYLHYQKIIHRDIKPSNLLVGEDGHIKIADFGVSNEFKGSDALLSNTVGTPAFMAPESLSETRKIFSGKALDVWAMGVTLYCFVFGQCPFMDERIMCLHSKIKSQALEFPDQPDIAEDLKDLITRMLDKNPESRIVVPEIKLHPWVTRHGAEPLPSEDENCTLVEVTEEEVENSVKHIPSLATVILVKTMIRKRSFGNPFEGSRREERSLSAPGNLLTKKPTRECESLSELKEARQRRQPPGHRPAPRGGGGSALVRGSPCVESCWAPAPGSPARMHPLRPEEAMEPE

[8] = target: T2, Leucine-rich repeat serine/threonine-protein kinase 2 (Homo sapiens, UniProt Q5S007); test: Inhibition of GST-tagged LRRK2 (1326 to 2527 residues) (unknown origin) using peptide as substrate incubated for 15 mins in presence of ATP by immunoblotting analysis
T2 sequence (Q5S007 whole entry, the tested form may be a part): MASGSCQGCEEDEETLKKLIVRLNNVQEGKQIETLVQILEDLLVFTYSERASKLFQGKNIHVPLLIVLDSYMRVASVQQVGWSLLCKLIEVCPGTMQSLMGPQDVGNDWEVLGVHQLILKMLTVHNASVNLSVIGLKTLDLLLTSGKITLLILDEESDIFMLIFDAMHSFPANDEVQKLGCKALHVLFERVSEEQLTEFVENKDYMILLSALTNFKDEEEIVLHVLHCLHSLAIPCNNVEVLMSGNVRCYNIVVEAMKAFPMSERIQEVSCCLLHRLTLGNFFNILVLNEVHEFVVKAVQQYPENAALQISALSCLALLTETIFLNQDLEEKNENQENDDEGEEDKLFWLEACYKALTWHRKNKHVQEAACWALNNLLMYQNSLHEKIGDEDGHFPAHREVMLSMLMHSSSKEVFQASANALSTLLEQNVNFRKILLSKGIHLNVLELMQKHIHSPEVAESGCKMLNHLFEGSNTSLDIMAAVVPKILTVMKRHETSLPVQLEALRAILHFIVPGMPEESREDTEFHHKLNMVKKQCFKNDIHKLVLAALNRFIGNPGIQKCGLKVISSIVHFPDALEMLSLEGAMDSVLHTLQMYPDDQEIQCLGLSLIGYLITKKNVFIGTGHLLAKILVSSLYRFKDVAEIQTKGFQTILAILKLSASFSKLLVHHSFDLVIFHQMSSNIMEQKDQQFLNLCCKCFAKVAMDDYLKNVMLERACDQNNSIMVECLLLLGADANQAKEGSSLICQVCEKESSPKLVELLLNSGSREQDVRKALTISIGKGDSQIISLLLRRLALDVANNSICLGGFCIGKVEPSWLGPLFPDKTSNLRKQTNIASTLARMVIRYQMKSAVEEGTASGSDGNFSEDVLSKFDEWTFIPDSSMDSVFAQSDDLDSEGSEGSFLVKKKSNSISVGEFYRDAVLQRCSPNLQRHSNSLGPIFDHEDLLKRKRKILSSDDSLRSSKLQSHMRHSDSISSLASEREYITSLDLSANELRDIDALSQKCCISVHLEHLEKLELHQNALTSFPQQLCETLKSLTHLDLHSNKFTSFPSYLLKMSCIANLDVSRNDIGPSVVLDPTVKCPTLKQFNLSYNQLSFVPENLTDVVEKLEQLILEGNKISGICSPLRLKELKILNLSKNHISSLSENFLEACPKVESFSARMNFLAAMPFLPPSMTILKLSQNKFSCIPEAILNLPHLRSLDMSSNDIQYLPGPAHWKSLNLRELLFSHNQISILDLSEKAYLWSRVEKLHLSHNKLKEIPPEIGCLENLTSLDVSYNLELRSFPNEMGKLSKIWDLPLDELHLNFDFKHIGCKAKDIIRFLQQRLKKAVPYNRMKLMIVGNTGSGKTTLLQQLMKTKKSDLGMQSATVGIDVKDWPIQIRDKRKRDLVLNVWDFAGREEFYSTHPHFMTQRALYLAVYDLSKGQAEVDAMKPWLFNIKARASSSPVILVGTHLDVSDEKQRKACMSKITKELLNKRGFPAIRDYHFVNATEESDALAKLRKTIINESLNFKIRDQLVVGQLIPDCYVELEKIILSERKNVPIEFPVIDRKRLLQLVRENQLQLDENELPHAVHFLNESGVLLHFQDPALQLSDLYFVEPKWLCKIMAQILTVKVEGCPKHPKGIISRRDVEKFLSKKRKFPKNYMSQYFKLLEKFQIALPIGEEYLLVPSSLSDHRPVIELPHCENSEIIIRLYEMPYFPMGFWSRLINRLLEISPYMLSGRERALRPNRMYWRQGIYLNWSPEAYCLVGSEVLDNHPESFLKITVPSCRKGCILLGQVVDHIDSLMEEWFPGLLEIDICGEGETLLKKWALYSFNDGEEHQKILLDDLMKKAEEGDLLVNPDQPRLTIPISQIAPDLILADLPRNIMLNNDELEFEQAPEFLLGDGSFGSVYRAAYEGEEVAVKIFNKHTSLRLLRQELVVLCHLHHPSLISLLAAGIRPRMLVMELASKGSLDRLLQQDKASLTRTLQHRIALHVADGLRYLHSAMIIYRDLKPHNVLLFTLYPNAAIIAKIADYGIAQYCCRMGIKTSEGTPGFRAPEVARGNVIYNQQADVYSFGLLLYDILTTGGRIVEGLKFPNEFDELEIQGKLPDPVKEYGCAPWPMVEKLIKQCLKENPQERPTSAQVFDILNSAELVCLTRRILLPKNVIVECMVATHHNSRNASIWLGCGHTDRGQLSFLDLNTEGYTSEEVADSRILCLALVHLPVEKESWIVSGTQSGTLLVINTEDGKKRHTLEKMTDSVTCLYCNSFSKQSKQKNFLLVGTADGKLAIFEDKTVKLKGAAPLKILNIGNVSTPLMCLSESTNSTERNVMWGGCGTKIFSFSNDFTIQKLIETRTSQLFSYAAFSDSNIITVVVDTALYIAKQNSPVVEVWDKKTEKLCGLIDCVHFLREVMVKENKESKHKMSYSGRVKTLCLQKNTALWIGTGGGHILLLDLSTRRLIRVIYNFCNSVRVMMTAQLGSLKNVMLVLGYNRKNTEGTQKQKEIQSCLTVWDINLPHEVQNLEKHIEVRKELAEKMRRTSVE

[9] = target: T3, Mitogen-activated protein kinase kinase kinase kinase 2 (Homo sapiens) (UniProt Q12851); test: Inhibition of GCK (unknown origin) at 1 uM incubated for 30 mins in presence of [gamma-33P]ATP by multidrop micro reagent based assay relative to control
T3 sequence (whole entry): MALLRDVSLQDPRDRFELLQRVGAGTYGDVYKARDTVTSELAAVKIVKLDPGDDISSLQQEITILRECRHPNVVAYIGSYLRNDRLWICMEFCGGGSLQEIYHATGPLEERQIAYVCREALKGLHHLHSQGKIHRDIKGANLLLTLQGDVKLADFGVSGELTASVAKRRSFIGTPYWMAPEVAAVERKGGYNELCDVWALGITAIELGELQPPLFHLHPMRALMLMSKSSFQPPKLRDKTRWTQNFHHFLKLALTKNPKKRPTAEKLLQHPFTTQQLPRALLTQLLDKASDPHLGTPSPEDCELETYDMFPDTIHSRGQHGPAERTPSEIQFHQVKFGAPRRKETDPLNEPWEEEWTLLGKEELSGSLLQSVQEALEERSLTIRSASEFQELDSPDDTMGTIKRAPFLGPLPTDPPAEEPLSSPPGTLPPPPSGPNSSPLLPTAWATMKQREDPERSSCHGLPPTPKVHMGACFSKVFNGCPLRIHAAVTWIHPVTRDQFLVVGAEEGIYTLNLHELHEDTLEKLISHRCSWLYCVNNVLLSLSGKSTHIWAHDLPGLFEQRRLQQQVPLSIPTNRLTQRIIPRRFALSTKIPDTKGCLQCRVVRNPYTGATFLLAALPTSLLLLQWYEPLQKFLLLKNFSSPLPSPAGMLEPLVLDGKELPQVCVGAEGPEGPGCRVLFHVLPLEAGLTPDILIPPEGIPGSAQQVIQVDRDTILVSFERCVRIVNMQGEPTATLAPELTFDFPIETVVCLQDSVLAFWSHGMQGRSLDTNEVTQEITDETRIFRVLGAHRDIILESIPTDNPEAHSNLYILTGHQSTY

[10] = target: Maternal embryonic leucine zipper kinase (Homo sapiens) (UniProt Q14680); test: Inhibition of MELK (unknown origin) at 1 uM incubated for 30 mins in presence of [gamma-33P]ATP by multidrop micro reagent based assay relative to control; values are per cent of control
Chain of Maternal embryonic leucine zipper kinase (Homo sapiens) (Q14680 whole entry, looked up): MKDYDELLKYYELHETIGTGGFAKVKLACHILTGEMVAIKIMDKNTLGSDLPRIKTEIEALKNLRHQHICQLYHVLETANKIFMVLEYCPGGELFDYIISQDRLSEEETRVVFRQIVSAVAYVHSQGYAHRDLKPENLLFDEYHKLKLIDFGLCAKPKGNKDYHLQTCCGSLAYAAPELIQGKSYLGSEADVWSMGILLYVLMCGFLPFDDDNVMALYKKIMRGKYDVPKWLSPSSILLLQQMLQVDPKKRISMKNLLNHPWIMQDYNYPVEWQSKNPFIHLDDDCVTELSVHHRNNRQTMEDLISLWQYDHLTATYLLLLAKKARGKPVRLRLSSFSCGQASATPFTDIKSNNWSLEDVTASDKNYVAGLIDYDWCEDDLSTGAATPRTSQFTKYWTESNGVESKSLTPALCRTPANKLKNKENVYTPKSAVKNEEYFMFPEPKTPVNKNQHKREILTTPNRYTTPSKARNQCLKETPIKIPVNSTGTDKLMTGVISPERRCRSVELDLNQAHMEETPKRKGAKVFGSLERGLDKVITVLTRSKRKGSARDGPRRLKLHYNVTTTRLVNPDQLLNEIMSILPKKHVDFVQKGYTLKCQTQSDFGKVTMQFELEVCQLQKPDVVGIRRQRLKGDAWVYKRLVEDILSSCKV

[11] = test system: Leucine-rich repeat serine/threonine-protein kinase 2 (Homo sapiens), Q5S007 [G2019S]; test: Inhibition of LRRK2 G2019S mutant (unknown origin) at 1 uM incubated for 30 mins in presence of [gamma-33P]ATP by multidrop micro reagent based assay relative to control; values are per cent of control
[12] = target: T2, Leucine-rich repeat serine/threonine-protein kinase 2; test: Inhibition of LRRK2 in human Flp-In-T-REx-293 cells harboring GFP-tagged constitutively active G14V-Rho mutant assessed as inhibition of ERM phosphorylation at 10 uM incubated for 1 hr in presence of LRRKtide by immunoblot analysis; assay type: cell-based
Procedure, shortened: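 Flp-in T-REx cells carrying GFP-tagged G14V-Rho were left uninduced or induced with 1 μg/ml doxycycline. At 7 h, compound at 10 μM was added for 1 h. Cells were lysed in SDS lysis buffer, run on 4–12% gels and immunoblotted with pan-phospho-ERM antibody (1 μg/ml in milk/TBST containing 10 μg/ml LRRKtide).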

Chain of Glycogen synthase kinase-3 beta (Homo sapiens) (P49841 whole entry, looked up): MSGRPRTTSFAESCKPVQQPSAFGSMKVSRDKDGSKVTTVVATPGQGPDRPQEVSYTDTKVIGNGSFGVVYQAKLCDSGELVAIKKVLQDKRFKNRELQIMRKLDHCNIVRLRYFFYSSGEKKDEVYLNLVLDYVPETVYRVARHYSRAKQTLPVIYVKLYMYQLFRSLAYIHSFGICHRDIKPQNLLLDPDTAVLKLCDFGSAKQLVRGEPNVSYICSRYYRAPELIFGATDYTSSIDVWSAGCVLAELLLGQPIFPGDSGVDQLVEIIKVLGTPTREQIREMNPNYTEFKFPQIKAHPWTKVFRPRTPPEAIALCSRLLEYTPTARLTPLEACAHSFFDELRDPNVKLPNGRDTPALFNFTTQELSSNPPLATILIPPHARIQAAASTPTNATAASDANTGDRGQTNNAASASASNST

| SMILES | residual activity [1] [%] | residual activity [2] [%] | IC50 [3] [µM] | residual activity [4] [%] | residual activity [5] [%] | residual activity [6] [%] | residual activity [7] [%] | IC50 [8] [µM] | residual activity [9] [%] | residual activity [10] [%] | residual activity [11] [%] | inhibition [12] |
| --- | --- | --- | --- | --- | --- | --- | --- | --- | --- | --- | --- | --- |
| CC1=C(C(=O)Nc2cc3cn[nH]c3cc2F)C(c2ccc(C(F)(F)F)cc2)CC(=O)N1 (configuration not stated) | 93 | 102 | > 100 | 88 | 97 | 81 | 100 | > 100 | 97 | 83 | 97 | inactive |
| Cc1cncc2cccc(S(=O)(=O)N3CCCNC[C@@H]3C)c12 | 72 | 44 | 0.15 | 76 | 107 | 86 | 81 | 0.244 | 56 | 70 | 13 | inactive |
| CCN(CC)CCNC(=O)c1c(C)[nH]c(/C=C2\C(=O)Nc3ccc(F)cc32)c1C | – | 5 | – | – | – | – | 39 | – | – | 17 | – | inactive |
| CCn1c(-c2nonc2N)nc2cnc(Oc3cccc(NC(=O)c4ccc(OCCN5CCOCC5)cc4)c3)cc21 [GSK-269962A] | 12 | – | 2.3 | 22 | 113 | 5 | 98 | 3.7 | 78 | 44 | 66 | inactive |
| C[C@@H](N)[C@H]1CC[C@H](C(=O)Nc2ccncc2)CC1 | – | – | – | – | – | – | – | – | – | – | – | inactive |
| O=S(=O)(c1cccc2cnccc12)N1CCCNCC1 [FASUDIL] | – | – | > 30 | – | – | – | – | > 30 | – | – | – | – |

Reference: ChEMBL document CHEMBL5705888, “Substrate specificity and inhibitors of LRRK2, a protein kinase mutated in Parkinson's disease” (Biochem J, 2009)
